# Measurements from paper PMC8633684 (Translational Oncology, 2021).
# How the values were obtained:
# [1] = Pharmacokinetic analysis, plasma and tissue concentration; assay type: in vivo, CD1 mice; conditions: CD1, mouse, 1 mg/kg
# MCL-1 = MCL-1 protein in KP-4 transplanted tumor homogenate; assay type: in vivo, BALB/c Nude mice; conditions: KP-4 xenograft, BS-HH-002 5.4 mg/kg, versus vehicle group
# Outline: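 The model was KP-4 subcutaneous xenografts in BALB/c Nude mice. Tumors from at least five mice in each of the vehicle, gemcitabine and test compound (5.4 mg/kg) groups were analysed. MCL-1 and BCL-XL protein levels were measured by Western blot with β-actin or β-Tubulin as internal reference.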
# KP-4 transplanted tumor = assay: KP-4 xenograft, 6 days of treatment followed by 3 days off-drug; assay type: in vivo, BALB/c Nude mice; conditions: compared with vehicle group
# TIP30/CC3 = assay: Immunofluorescence of TIP30/CC3 in KP-4 tumor sections; assay type: in vivo, BALB/c Nude mice; conditions: BS-HH-002 at 3.0 mg/kg, p = 0.004, p = 0.461
smiles,measurement,setting,value
"COC(=O)C[C@](O)(CCCC(C)(C)O)C(=O)O[C@@H]1C(OC)=C[C@]23CCCN2CCc2cc4c(cc2[C@H]13)OCO4 [HHT, homoharringtonine]",concentration at 2 h,"[1]; bone marrow, po",669 ng/mL
same,concentration at 8 h,"[1]; bone marrow, po",48.6 ng/mL
same,concentration at 0.5 h,"[1]; bone marrow, sc",141 ng/mL
same,concentration at 2 h,"[1]; bone marrow, sc",412 ng/mL
same,concentration at 8 h,"[1]; bone marrow, sc",43.5 ng/mL
same,concentration at 0.5 h,"[1]; brain, sc",11 ng/mL
same,concentration at 2 h,"[1]; brain, sc",6.37 ng/mL
same,concentration at 8 h,"[1]; brain, sc",4.97 ng/mL
same,concentration at 0.5 h,"[1]; esophagus, po",607 ng/mL
same,concentration at 0.5 h,"[1]; esophagus, sc",138 ng/mL
same,concentration at 2 h,"[1]; esophagus, sc",185 ng/mL
same,concentration at 8 h,"[1]; esophagus, sc",52.6 ng/mL
same,concentration at 0.5 h,"[1]; heart, po",125 ng/mL
same,concentration at 2 h,"[1]; heart, po",321 ng/mL
same,concentration at 8 h,"[1]; heart, po",156 ng/mL
same,concentration at 0.5 h,"[1]; heart, sc",541 ng/mL
same,concentration at 2 h,"[1]; heart, sc",254 ng/mL
same,concentration at 8 h,"[1]; heart, sc",115 ng/mL
same,concentration at 0.5 h,"[1]; kidney, po",25.4 ng/mL
same,concentration at 2 h,"[1]; kidney, po",117 ng/mL
same,concentration at 8 h,"[1]; kidney, po",33.5 ng/mL
same,concentration at 0.5 h,"[1]; kidney, sc",2010 ng/mL
same,concentration at 2 h,"[1]; kidney, sc",796 ng/mL
same,concentration at 8 h,"[1]; kidney, sc",95.6 ng/mL
same,concentration at 24 h,"[1]; kidney, sc",5.04 ng/mL
same,concentration at 0.5 h,"[1]; large intestine, po",105 ng/mL
same,concentration at 2 h,"[1]; large intestine, po",528 ng/mL
same,concentration at 8 h,"[1]; large intestine, po",689 ng/mL
same,concentration at 0.5 h,"[1]; large intestine, sc",1030 ng/mL
same,concentration at 2 h,"[1]; large intestine, sc",807 ng/mL
same,concentration at 8 h,"[1]; large intestine, sc",502 ng/mL
same,concentration at 24 h,"[1]; large intestine, sc",35.4 ng/mL
same,concentration at 0.5 h,"[1]; liver, po",184 ng/mL
same,concentration at 2 h,"[1]; liver, po",296 ng/mL
same,concentration at 8 h,"[1]; liver, po",173 ng/mL
same,concentration at 0.5 h,"[1]; liver, sc",983 ng/mL
same,concentration at 2 h,"[1]; liver, sc",615 ng/mL
same,concentration at 8 h,"[1]; liver, sc",80.2 ng/mL
same,concentration at 24 h,"[1]; liver, sc",4.53 ng/mL
same,concentration at 0.5 h,"[1]; lung, po",135 ng/mL
same,concentration at 2 h,"[1]; lung, po",807 ng/mL
same,concentration at 8 h,"[1]; lung, po",73.6 ng/mL
same,concentration at 0.5 h,"[1]; lung, sc",693 ng/mL
same,concentration at 2 h,"[1]; lung, sc",287 ng/mL
same,concentration at 8 h,"[1]; lung, sc",62.5 ng/mL
same,concentration at 24 h,"[1]; lung, sc",5.8 ng/mL
same,concentration at 0.5 h,"[1]; pancreas, po",85.8 ng/mL
same,concentration at 2 h,"[1]; pancreas, po",228 ng/mL
same,concentration at 8 h,"[1]; pancreas, po",211 ng/mL
same,concentration at 24 h,"[1]; pancreas, po",4.86 ng/mL
same,concentration at 0.5 h,"[1]; pancreas, sc",753 ng/mL
same,concentration at 2 h,"[1]; pancreas, sc",512 ng/mL
same,concentration at 8 h,"[1]; pancreas, sc",215 ng/mL
same,concentration at 24 h,"[1]; pancreas, sc",5.62 ng/mL
same,concentration at 0.5 h,"[1]; plasma, po",14.8 ng/mL
same,concentration at 2 h,"[1]; plasma, po",47.7 ng/mL
same,concentration at 8 h,"[1]; plasma, po",13.7 ng/mL
same,concentration at 0.5 h,"[1]; plasma, sc",166 ng/mL
same,concentration at 2 h,"[1]; plasma, sc",48.9 ng/mL
same,concentration at 8 h,"[1]; plasma, sc",11.1 ng/mL
same,concentration at 24 h,"[1]; plasma, sc",0.929 ng/mL
same,concentration at 0.5 h,"[1]; spleen, po",184 ng/mL
same,concentration at 2 h,"[1]; spleen, po",742 ng/mL
same,concentration at 8 h,"[1]; spleen, po",225 ng/mL
same,concentration at 0.5 h,"[1]; spleen, sc",1990 ng/mL
same,concentration at 2 h,"[1]; spleen, sc",1290 ng/mL
same,concentration at 8 h,"[1]; spleen, sc",282 ng/mL
same,concentration at 24 h,"[1]; spleen, sc",16.5 ng/mL
same,concentration at 0.5 h,"[1]; stomach, po",1360 ng/mL
same,concentration at 2 h,"[1]; stomach, po",806 ng/mL
same,concentration at 8 h,"[1]; stomach, po",870 ng/mL
same,concentration at 0.5 h,"[1]; stomach, sc",999 ng/mL
same,concentration at 2 h,"[1]; stomach, sc",587 ng/mL
same,concentration at 8 h,"[1]; stomach, sc",128 ng/mL
same,concentration at 24 h,"[1]; stomach, sc",9.84 ng/mL
"Nc1ccn([C@@H]2O[C@H](CO)[C@@H](O)C2(F)F)c(=O)n1 [gemcitabine, Gemcitabine]",MCL-1 protein level in tumor cells,MCL-1,no significant difference
same,tumor volume,KP-4 transplanted tumor,decreased significantly
same,CC3 protein expression,TIP30/CC3,significantly increased
